Screening results (PubChem)
This excerpt belongs to a sample that is enriched for hits.
UPR CHOP act: apoptotic UPR (CHOP) activation. CHO-CHOP luciferase reporter, luminescence; percent of tunicamycin response over DMSO baseline. activation, % at 10 µM. actives 0.34% (n = 330,000). AID 449763;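 active = at 10 µM dose, activation of 40% or more, normalized to positive control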
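Test system: CHO CHOP reporter cells. Input: 500 CHO-CHOP cells per well. Medium: F12 with 10% FBS. Technique: luciferase luminescence. Measure: percent activation relative to tunicamycin control. Dosing: 10 µM compound, 0.5% DMSO. Timing: 16-18 h cell attachment, then 6 h compound exposure, 37 °C.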
XBP1 UPR activ: adaptive UPR (XBP1) activation; actives 0.33% (n = 330,000); CHO-XBP1 luciferase reporter, IRE1-XBP1 UPR activation, luminescence; percent of tunicamycin response, DMSO as zero; activation, % at 20 µM; AID 463104;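 active = versus positive control, 20 µM dose yields 30% or more activation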
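Material – CHO cell line with stable XBP1 luciferase reporter · Buffer or medium – F12 plus 10% FBS · Compound – single point, 20 µM final compound, 1% DMSO · Schedule – 16-18 h cell attachment at 37 °C, then 6 h compound exposure · Signal – Steady-Glo luminescence read · Benchmarks – high control tunicamycin 10 µg/mL final, low control DMSO vehicle only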
697 NFkB inh: lowers PMA/ionomycin-induced NF-kB signal in 697 B cells. 697 B-cell NF-kB luciferase reporter, 16 h. inhibition, % at 4 µM. actives 0.33% (n = 330,000); in the data active = inhibition above about 35%
CHOP inh: CHOP inhibition in unfolded protein response; actives 3.8% (n = 220,000); CHO-K1 CHOP-promoter luciferase, tunicamycin-induced, 15-18 h; inhibition, % at 10 µM;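 active = compounds that reduced the stress-induced luciferase reporter signal by more than about 70% of percent inhibition, limit read from the data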
Jurkat NFkB inh: lowers PMA/ionomycin-induced NF-kB signal in Jurkat cells; PMA/ionomycin-induced NF-kB luciferase reporter, luminescence; actives 0.53% (n = 330,000); inhibition, % at 4 µM; in the data active = inhibition above about 50%
Large screens that a line does not name were inactive.

O=C(Nc1cccc(Cl)c1)c1ccc(S(=O)(=O)NCC2CCCO2)cc1 (configuration not stated)	none (no result: CHOP inh)
O=C(OCC(=O)c1c[nH]c2ccccc12)c1cc2ccccc2cc1O	CHOP inh 73
O=C(CN1C(=O)c2ccccc2S1(=O)=O)c1ccc(F)cc1	none
O=C1/C(=C/c2ccc([N+](=O)[O-])cc2)C=C(c2ccccc2)N1c1ccc(O)cc1	CHOP inh 81
CSc1ccccc1NC(=O)CSCc1ccccc1Br	CHOP inh 71.8
Cc1nn(CC(=O)Nc2ccc3nc4n(c(=O)c3c2)CCCC4)c(C)c1[N+](=O)[O-]	none (no result: CHOP inh)
CCc1ccc(-c2nc(C(N)=O)c3[nH]c(=O)n(-c4ccccc4OC)c3n2)cc1	CHOP inh 72
COc1ccccc1-n1nnnc1SCC(=O)Nc1cc(C)on1	CHOP inh 70
Cc1ccc(-c2cc(C(=O)Nc3ccncc3)c3ccccc3n2)cc1	none (no result: CHOP inh)
COc1cc(C2NC(=O)CCC2[N+](=O)[O-])c(OC)cc1Br (configuration not stated)	none (no result: CHOP inh)
Cc1ccc(C2=NN(C(=O)CCC(=O)O)C(c3cn(-c4ccccc4)nc3-c3ccc(C)cc3)C2)cc1 (configuration not stated)	CHOP inh 95
Cc1c(Cl)cccc1NC(=S)N=Nc1c(O)n(CN2CCOCC2)c2ccccc12	CHOP inh 87
CCOC(=O)N1CCN(C(=O)C(C)(C)Oc2ccc(Cl)cc2)CC1	CHOP inh 83
C/C=C/C(=O)Nc1nnc(-c2ccccc2C)s1	CHOP inh 85
Cc1cccc(OCC(=O)N/N=C/c2cn[nH]c2-c2ccc(Cl)c(Cl)c2)c1	CHOP inh 80
COc1ccc(-c2cc(C(=O)Nc3c(Cl)cc(Cl)cc3Cl)c3ccccc3n2)cc1OC	CHOP inh 79
COc1ccc(/C=C/C(=O)OCC(=O)NC(C)CCc2ccccc2)cc1OC (configuration not stated)	none (no result: CHOP inh)
CCCCC(c1nnnn1C(C)C)N1CCN(C(=O)c2ccco2)CC1 (configuration not stated)	none (no result: CHOP inh)
CC1CCCCN1C(=O)Cn1c(=O)n(C2CCCCC2)c(=O)c2ccccc21 (configuration not stated)	CHOP inh 82.1
CCOc1ccc2cc(C(=O)NCc3ccccc3)c(=N)oc2c1	none (no result: CHOP inh)
COc1cc(OC)cc(C(=O)NC(C(=O)NCCc2ccccn2)C(C)C)c1 (configuration not stated)	none (no result: CHOP inh)
O=C(Nc1scc(-c2ccccc2)c1C(=O)O)c1ccco1	CHOP inh 73.4
Cc1ccc(N2CCN(c3ccc(C)cc3)C2c2cccnc2)cc1	CHOP inh 75.8
COCCNC(=O)c1cnn2c1NC(c1ccco1)CC2C(F)(F)F (configuration not stated)	none
CCCCc1nc(SCC(=O)Nc2cccc(Cl)c2)n[nH]1	none (no result: CHOP inh)
COC(=O)/C(=C\c1ccc(O)cc1)c1nc2ccccc2[nH]1	none
Cc1ccc(NC(=O)CSc2nn(-c3ccccc3)c(=S)s2)cc1S(=O)(=O)N(C)C	CHOP inh 76
O=S(=O)(NCc1ccc2c(c1)OCO2)c1ccc2c(c1)oc1ccccc12	CHOP inh 95.2
CCCCOc1ccc(C(=O)Nc2cccc(-n3cnnn3)c2)cc1OC	none (no result: CHOP inh)
Cc1ccc(S(=O)(=O)N(C)C)cc1NC(=O)CSc1nncs1	none (no result: CHOP inh)
CCOc1cc(N2CCOCC2)c(OCC)cc1NCC(=O)N1CCN(Cc2ccccc2)CC1	none
NS(=O)(=O)c1ccc(NC(NC(=O)c2cccnc2)C(Cl)(Cl)Cl)cc1 (configuration not stated)	none (no result: CHOP inh)
Cn1c(SCc2cccc(Cl)c2)nc(C(F)(F)F)cc1=O	CHOP inh 84
CC(C)NC(=O)NC(=O)COC(=O)c1ccc(OC(F)(F)F)cc1	CHOP inh 84.3
FC(F)(F)c1cccc(N2CCN(C(=S)NC3CCCC3)CC2)c1	CHOP inh 81
CCCCN(C(=O)c1ccc(S(=O)(=O)N2CCCC2)cc1)C1CCS(=O)(=O)C1 (configuration not stated)	none (no result: CHOP inh)
COc1ccc(NC(=O)CN(c2cc(C)cc(C)c2)S(=O)(=O)c2c(C)noc2C)cc1OC	none
O=C1NN(c2ccc(F)cc2)C(=O)/C1=C\c1cnn(-c2ccccc2)c1	CHOP inh 70
O=c1cc(-c2ccc(O)c(O)c2)oc2c1ccc1ccccc12	none (no result: CHOP inh)
CCOC(=O)c1ccc(NS(=O)(=O)c2ccc(SC)cc2)cc1	CHOP inh 78
CNC(=O)c1ccc(Nc2nnc(-c3ccc(O)cc3)c3ccccc23)cc1	none (no result: CHOP inh)
COc1cc(NC(=O)c2cc3sccc3n2C)cc(OC)c1	CHOP inh 75
CC(=O)Nc1nc2ccc(NC(=O)c3ccco3)cc2s1	none
Cc1nn(-c2ccccc2)c(N)c1C(c1ccc(C(C)C)cc1)c1c(C)nn(-c2ccccc2)c1N	CHOP inh 85
O=C1O/C(=C/c2ccccc2)N=C1c1ccccc1	CHOP inh 87
O=C(NCCSCc1ccco1)Nc1cc(Cl)cc(Cl)c1	CHOP inh 70
CC(=O)N1N=C(c2ccc(C)cc2)OC1c1ccc(C)cc1 (configuration not stated)	CHOP inh 75.0
O=C(NN=C1c2ccccc2-c2ccccc21)c1cccc(Br)c1	CHOP inh 77
COc1ccc(N2CCN(S(=O)(=O)c3c(C)nc4scc(C)n4c3=O)CC2)cc1	none (no result: CHOP inh)
COc1cc2ccccc2cc1C(=O)N1CCc2ccccc21	none (no result: CHOP inh)
CCCCn1c(SCC(=O)Nc2oc(C)c3c(C)n[nH]c(=O)c23)nc2cc(S(N)(=O)=O)ccc21	none (no result: CHOP inh)
CC(C)CCNC(=O)c1ccc(CSCc2cccc(F)c2)o1	CHOP inh 90
Cc1ccc(CN2CCN(Cc3cc4ccccc4o3)CC2CCO)cc1 (configuration not stated)	none (no result: CHOP inh)
O=C(Nc1ccccc1-c1ccccc1)c1ccc(=O)[nH]n1	none (no result: CHOP inh)
Cc1ccc(OCc2nc(-c3ccccn3)no2)c(Br)c1	none
CCOc1cc(NC(=O)C2CCCCC2)c(OCC)cc1NC(=O)c1ccco1	CHOP inh 84
COc1ccc(-c2[nH]c(-c3ccc(SC)cc3)nc2SCC(=O)Nc2nccs2)cc1	CHOP inh 77
CCC1(C)Cc2ccccc2-c2nc3n(c(=O)c21)CCCCC3 (configuration not stated)	CHOP inh 81
COc1ccc(OCCCC(=O)NNC(=O)c2ccncc2)cc1	none (no result: CHOP inh)
CC1CC(C)C[N+](=C2C=C(N3CCCC3)CC(C)(C)C2)C1 (configuration not stated)	none (no result: UPR CHOP act, XBP1 UPR activ, 697 NFkB inh, Jurkat NFkB inh)
NC(=O)c1cc(S(=O)(=O)N2CCCC2)ccc1OCCOc1ccccc1F	none (no result: CHOP inh)
